Experiments:
Conditions in all cases: in vivo
Rattus norvegicus [1] = organism: Rattus norvegicus; assay: Tissue biodistribution into estrogen-primed immature female rat lung at 1 hr blocked time interval; assay type: ADME, organism-based
Outline: (§1)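 Immature female Sprague-Dawley rats (25 days old, ≈50 g, five per time point) primed with estradiol, 5 μg sc daily for 2 days in 50% ethanol/sunflower seed oil, used 24 h after the last injection. The 18F-labeled ligand was given iv by tail vein in 10% ethanol/saline. Decapitated at 1 or 3 h; blood and organs weighed and gamma-counted. Reported as %ID/g ± SD, n = 5.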

Rattus norvegicus [2] = organism: Rattus norvegicus; assay: Tissue biodistribution into estrogen-primed immature female rat muscle at 1 hr blocked time interval; assay type: ADME, organism-based; outline: as §1
Rattus norvegicus [3] = organism: Rattus norvegicus; assay: Tissue biodistribution into estrogen-primed immature female rat uterus/muscle at 1 hr time interval; assay type: ADME, organism-based
Rattus norvegicus [4] = organism: Rattus norvegicus; assay: Tissue biodistribution into estrogen-primed immature female rat ovaries at 1 hr time interval; assay type: ADME, organism-based, Female gonad; outline: as §1
Rattus norvegicus [5] = organism: Rattus norvegicus; assay: Tissue biodistribution into estrogen-primed immature female rat uterus at 3 hr time interval; assay type: ADME, organism-based; outline: as §1
Rattus norvegicus [6] = organism: Rattus norvegicus; assay: Tissue biodistribution into estrogen-primed immature female rat brain at 3 hr time interval; assay type: ADME, organism-based; outline: as §1
Rattus norvegicus [7] = organism: Rattus norvegicus; assay: Tissue biodistribution into estrogen-primed immature female rat bone at 1 hr blocked time interval; assay type: ADME, organism-based, Bone element; outline: as §1
Rattus norvegicus [8] = organism: Rattus norvegicus; assay: Tissue biodistribution into estrogen-primed immature female rat brain at 1 hr time interval; assay type: ADME, organism-based; outline: as §1
Rattus norvegicus [9] = organism: Rattus norvegicus; assay: Tissue biodistribution into estrogen-primed immature female rat blood at 1 hr blocked time interval; assay type: ADME, organism-based; outline: as §1
Rattus norvegicus [10] = organism: Rattus norvegicus; assay: Tissue biodistribution into estrogen-primed immature female rat brain at 1 hr blocked time interval; assay type: ADME, organism-based; outline: as §1
Rattus norvegicus [11] = organism: Rattus norvegicus; assay: Tissue biodistribution into estrogen-primed immature female rat liver at 3 hr time interval; assay type: ADME, organism-based; outline: as §1
Rattus norvegicus [12] = organism: Rattus norvegicus; assay: Tissue biodistribution into estrogen-primed immature female rat muscle at 1 hr time interval; assay type: ADME, organism-based; outline: as §1
Rattus norvegicus [13] = organism: Rattus norvegicus; assay: Tissue biodistribution into estrogen-primed immature female rat blood at 3 hr time interval; assay type: ADME, organism-based; outline: as §1
Rattus norvegicus [14] = organism: Rattus norvegicus; assay: Tissue biodistribution into estrogen-primed immature female rat liver at 1 hr low time interval; assay type: ADME, organism-based; outline: as §1
Rattus norvegicus [15] = organism: Rattus norvegicus; assay: Tissue biodistribution into estrogen-primed immature female rat ovaries at 1 hr low time interval; assay type: ADME, organism-based, Female gonad; outline: as §1
Rattus norvegicus [16] = organism: Rattus norvegicus; assay: Tissue biodistribution into estrogen-primed immature female rat ovaries at 3 hr time interval; assay type: ADME, organism-based, Female gonad; outline: as §1
Rattus norvegicus [17] = organism: Rattus norvegicus; assay: Tissue biodistribution into estrogen-primed immature female rat uterus/blood at 1 hr blocked time interval; assay type: ADME, organism-based; outline: as §1
Rattus norvegicus [18] = organism: Rattus norvegicus; assay: Tissue biodistribution into estrogen-primed immature female rat fat at 3 hr time interval; assay type: ADME, organism-based, Adipose tissue; outline: as §1
Rattus norvegicus [19] = organism: Rattus norvegicus; assay: Tissue biodistribution into estrogen-primed immature female rat liver at 1 hr time interval; assay type: ADME, organism-based; outline: as §1
Rattus norvegicus [20] = organism: Rattus norvegicus; assay: Tissue biodistribution into estrogen-primed immature female rat blood at 1 hr time interval; assay type: ADME, organism-based; outline: as §1
Rattus norvegicus [21] = organism: Rattus norvegicus; assay: Tissue biodistribution into estrogen-primed immature female rat kidney at 1 hr time interval; assay type: ADME, organism-based; outline: as §1
Rattus norvegicus [22] = organism: Rattus norvegicus; assay: Tissue biodistribution into estrogen-primed immature female rat ovaries at 1 hr blocked time interval; assay type: ADME, organism-based; outline: as §1
Rattus norvegicus [23] = organism: Rattus norvegicus; assay: Tissue biodistribution into estrogen-primed immature female rat uterus/blood at 1 hr time interval; assay type: ADME, organism-based; outline: as §1
Rattus norvegicus [24] = organism: Rattus norvegicus; assay: Tissue biodistribution into estrogen-primed immature female rat kidney at 1 hr low time interval; assay type: ADME, organism-based; outline: as §1
Rattus norvegicus [25] = organism: Rattus norvegicus; assay: Tissue biodistribution into estrogen-primed immature female rat fat at 1 hr low time interval; assay type: ADME, organism-based, Adipose tissue; outline: as §1
Rattus norvegicus [26] = organism: Rattus norvegicus; assay: Tissue biodistribution into estrogen-primed immature female rat uterus at 1 hr blocked time interval; assay type: ADME, organism-based; outline: as §1

Injected dose/g (Rattus norvegicus [1]): 1.16%
Injected dose/g (Rattus norvegicus [2]): 0.54%
Uterus to muscle uptake ratio (Rattus norvegicus [3]): 12.07%
Injected dose/g (Rattus norvegicus [4]): 3.04%
Injected dose/g (Rattus norvegicus [5]): 8.65%
Injected dose/g (Rattus norvegicus [6]): 0.19%
Injected dose/g (Rattus norvegicus [7]): 1.29%
Injected dose/g (Rattus norvegicus [8]): 0.58%
Injected dose/g (Rattus norvegicus [9]): 0.6%
Injected dose/g (Rattus norvegicus [10]): 0.49%
Injected dose/g (Rattus norvegicus [11]): 1.61%
Injected dose/g (Rattus norvegicus [12]): 0.64%
Injected dose/g (Rattus norvegicus [13]): 0.14%
Injected dose/g (Rattus norvegicus [14]): 0.68%
Injected dose/g (Rattus norvegicus [15]): 1.58%
Injected dose/g (Rattus norvegicus [16]): 2.66%
uterus/blood ratio (Rattus norvegicus [17]): 2.47
Injected dose/g (Rattus norvegicus [18]): 4.16%
Injected dose/g (Rattus norvegicus [19]): 1.26%
Injected dose/g (Rattus norvegicus [20]): 0.32%
Injected dose/g (Rattus norvegicus [21]): 1.59%
Injected dose/g (Rattus norvegicus [22]): 1.52%
Uterus to blood concentration ratio (Rattus norvegicus [23]): 20.09%
Injected dose/g (Rattus norvegicus [24]): 0.97%
Injected dose/g (Rattus norvegicus [25]): 1.86%
Injected dose/g (Rattus norvegicus [26]): 1.43%
SMILES: CC1(c2ccco2)O[C@@H]2CC3C4CCC5=CC(=O)CC[C@@H]5C4CC[C@]3(C)[C@]2(C(=O)CF)O1 (stereo partly specified)

From ChEMBL document CHEMBL1128440 (J Med Chem, 1995)
